Reference: ChEMBL document CHEMBL1138568, “Design and synthesis of 5-alkoxy-[1,2,4]triazolo[4,3-a]quinoline derivatives with anticonvulsant activity” (Eur J Med Chem, 2009)

What was measured:
[1] = test system: Mus musculus; assay: Anticonvulsant activity in ip dosed C57B/6 mouse assessed as protection against maximal electroshock-induced seizure after 30 mins; assay type: functional; details: C57B/6, ip, 0.5 h
[2] = Neurotoxicity in ip dosed C57B/6 mouse after 30 mins by rotarod test; assay type: toxicity, organism-based; details: in vivo
In short: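 Rotarod: 30 min after ip compound in polyethylene glycol-400, mice were placed on a 1-inch knurled plastic rod turning at 6 rpm for 1 min. Neurotoxicity was scored as failure to keep balance in each of three trials.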

[3] = species on record: Mus musculus; assay: Protective index, ratio of TD50 for neurotoxicity in C57B/6 mouse to ED50 for anticonvulsant activity in C57B/6 mouse; assay type: functional
In short: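 Protective index computed as TD50 (rotarod, 30 min after ip dosing in polyethylene glycol-400) divided by ED50 in the maximal electroshock test at 30 min, both values from dose-response plots analysed with the NINDS program.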

[4] = test system: Mus musculus; assay: Anticonvulsant activity in ip dosed C57B/6 mouse assessed as protection against isoniazid-induced tonic seizure administered 30 mins before isoniazide challenge measured after 1 hrs; assay type: ADME, organism-based; details: C57B/6, ip
[5] = test system: Mus musculus; assay: Anticonvulsant activity in C57B/6 mouse assessed as protection against strychnine-induced tonic seizure at 300 mg/kg, ip administered 30 mins before strychnine challenge measured after 30 mins; assay type: ADME, organism-based; set-up: dose 300 mg/kg, route intraperitoneal; details: in vivo, 0.5 h
In short: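 Mice given test compound ip in polyethylene glycol-400; 30 min later strychnine chlorhydrate in saline (1.2 mg/mL, 1 mL/kg) injected sc, a dose set by dose-percent effect curve to convulse 100% of animals. Mice held in individual cages and observed 30 min for convulsions.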

[6] = test system: Mus musculus; assay: Anticonvulsant activity in ip dosed C57B/6 mouse assessed as protection against pentylenetetrazole-induced clonic seizure administered 30 mins before pentylenetetrazole challenge measured after 30 mins; assay type: ADME, organism-based; details: C57B/6, ip, 0.5 h
In short: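 Pentylenetetrazole 85 mg/kg sc, a dose set by dose-percent effect curve to give clonic seizures in 100% of mice, injected 30 min after ip compound in polyethylene glycol-400.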

[7] = test system: Mus musculus; assay: Anticonvulsant activity in ip dosed C57B/6 mouse assessed as protection against thiosemicarbazide-induced tonic seizure administered 30 mins before thiosemicarbazide challenge measured after 1 hrs; assay type: ADME, organism-based; details: C57B/6, ip
[8] = test system: Mus musculus; assay: Anticonvulsant activity in ip dosed C57B/6 mouse assessed as protection against 3-mercaptopropionic acid-induced tonic seizure administered 30 mins before 3-mercaptopropionic acid challenge measured after 1 hrs; assay type: ADME, organism-based; details: C57B/6, ip
In short: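 Test compound given ip in polyethylene glycol-400; 30 min later 3-mercaptopropionic acid 40 mg/kg in saline injected sc. ED50 taken as the dose preventing tonic convulsions in 50% of treated mice.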

Structure (SMILES) | ED50 [1] [mg/kg] | TD50 at 0.5 h [2] [mg/kg] | Ratio TD50/ED50 [3] | further results
Brc1ccc(COc2cc3nncn3c3ccccc23)cc1 | > 100 |  |  | 
CCCCCCOc1cc2nncn2c2ccccc12 | 19 | 110 | 5.8 | 
c1ccc(COc2ccc3c(c2)CCc2nncn2-3)cc1 |  |  | 3.5 | 
Fc1ccc(COc2ccc3c(c2)CCc2nncn2-3)cc1 | 11.1 |  |  | 
Clc1cccc(Cl)c1COc1cc2nncn2c2ccccc12 | > 100 |  |  | 
Fc1ccccc1COc1cc2nncn2c2ccccc12 | 25.4 | 228 | 9 | 
Clc1ccccc1COc1cc2nncn2c2ccccc12 | > 100 |  |  | 
CCCCCCCCOc1cc2nncn2c2ccccc12 | > 100 |  |  | 
c1ccc(COc2cc3nncn3c3ccccc23)cc1 | 22.8 | 274 | 12 | ED50 [4]: 38 mg/kg; Activity [5]: Not Active; ED50 [6]: 27.4 mg/kg; ED50 [7]: 19 mg/kg; ED50 [8]: 9.5 mg/kg
CCOc1cc2nncn2c2ccccc12 | 91.3 | 131 | 1.4 | 
Fc1ccc(COc2cc3nncn3c3ccccc23)cc1 | > 100 |  |  | 
COc1cc2nncn2c2ccccc12 | 93 | 102 | 1.1 | 
Brc1ccccc1COc1cc2nncn2c2ccccc12 | > 100 |  |  | 
Clc1ccc(COc2cc3nncn3c3ccccc23)c(Cl)c1 | > 100 |  |  | 
Cc1ccc(COc2cc3nncn3c3ccccc23)cc1 | > 100 |  |  | 
CCCCCCCOc1cc2nncn2c2ccccc12 | 68.2 | 110 | 1.6 | 
CCCCOc1cc2nncn2c2ccccc12 | 36.7 | 54.8 | 1.5 | 
NC(=O)N1c2ccccc2C=Cc2ccccc21 [CARBAMAZEPINE] | 11.8 | 76.1 | 6.4 | ED50 [4]: 22.8 mg/kg; Activity [5]: Not Active; ED50 [6]: 11.4 mg/kg; ED50 [7]: 19.7 mg/kg; ED50 [8]: 13.7 mg/kg
CCCOc1cc2nncn2c2ccccc12 | 65.7 | 94.7 | 1.4 | 
Fc1cccc(COc2cc3nncn3c3ccccc23)c1 | > 100 |  |  | 
Clc1ccc(COc2cc3nncn3c3ccccc23)cc1 | > 100 |  |  | 
CCCCCOc1cc2nncn2c2ccccc12 | 24.5 | 63.4 | 2.6 | 
